The pIC50 is −log10 of the IC50, conventionally taken in molar units.

IC50 data for 16 compounds are collected here from ChEMBL document CHEMBL3091366, “New 5-Aryl-1H-imidazoles display in vitro antitumor activity against apoptosis-resistant cancer models, including melanomas, through mitochondrial targeting” (J Med Chem, 2013).

What all share (format): functional, cell-based
In one experiment the test system is B16-F10. Description: Cytotoxicity against apoptotic-sensitive mouse B16F10 cells assessed as growth inhibition after 72 hrs by MTT-based colorimetric assay. The following applies: B16-F10, 72 h. The gist of the method: (§1)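 MTT colorimetric assay, 72 h exposure to the fumarate salt. Read-out is reduction of MTT to formazan by living cells. IC50 is the concentration that reduces the whole cell population by 50%. Six replicates per condition. Where compounds were not tested on every line, apoptosis-sensitive lines were PC3, MCF-7, LoVo and B16F10, and apoptosis-resistant lines were U373, T98G, A549 and SK-MEL-28.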

For another experiment, the system named is SK-MEL-28. Kind of experiment: Cytotoxicity against apoptotic-resistant human SK-MEL-28 cells assessed as growth inhibition after 72 hrs by MTT-based colorimetric assay. The following applies: Homo sapiens, SK-MEL-28, 72 h. The method, boiled down: as §1
For orientation: Tetrazolium assays rely on reduction of a dye to a coloured formazan, in cell work by metabolically active cells.

For the next experiment, the system named is PC-3. Kind of experiment: Cytotoxicity against apoptotic-sensitive human PC3 cells assessed as growth inhibition after 72 hrs by MTT-based colorimetric assay. The following applies: Homo sapiens, PC-3, 72 h. The method, boiled down:
as §1

The next experiment deals with MCF7. Description: Cytotoxicity against apoptotic-sensitive human MCF7 cells assessed as growth inhibition after 72 hrs by MTT-based colorimetric assay. To be noted: Homo sapiens, MCF7, 72 h. The method, boiled down: as §1
The next experiment deals with T98G. Description: Cytotoxicity against apoptotic-resistant human T98G cells assessed as growth inhibition after 72 hrs by MTT-based colorimetric assay. The following applies: Homo sapiens, T98G, 72 h. The method, boiled down:
as §1

The test system of the next experiment is A549. Description: Cytotoxicity against apoptotic-resistant human A549 cells assessed as growth inhibition after 72 hrs by MTT-based colorimetric assay. To be noted: Homo sapiens, A549, 72 h. The method, boiled down:
as §1

In another experiment the test system is LoVo. Kind of experiment: Cytotoxicity against apoptotic-sensitive human LoVo cells assessed as growth inhibition after 72 hrs by MTT-based colorimetric assay. To be noted: Homo sapiens, LoVo, 72 h. The gist of the method:
as §1

pIC50: −log10 of the molar value.

For `C#CCCCCOc1ncc(-c2ccccc2OC)n1C`, the pIC50 is 4.47 in the experiment with B16-F10; 4.42 with SK-MEL-28; 4.68 with PC-3; 5.00 with MCF7; 4.46 with T98G; 4.66 in the experiment with A549. For the same compound, the pIC50 in the experiment with LoVo was 4.96.

In the case of `Cn1c2cnc1OCC/C=C\CCCCOc1ccccc1-2`, the pIC50 in the experiment on B16-F10 is 4.15; in the experiment with SK-MEL-28, 4.07; with PC-3, 4.21; in the experiment with MCF7, 4.20; in the experiment with T98G, 4.00; with A549 it was 4.13. The negative logarithm of the IC50 (pIC50) with LoVo was 4.40.

As to `C=CCCCCOc1ncc(-c2cc(C(C)C)ccc2OC)n1C`, the pIC50 in the experiment on B16-F10 is 5.15; in the experiment on SK-MEL-28, 5.52; with PC-3, 5.05; in the experiment with MCF7 it was 4.74; in the experiment with T98G, 5.22; with A549, 5.40. In addition, the pIC50 in the experiment on LoVo was 5.52.

Regarding `C=CCCCCOc1nccn1C`, the negative logarithm of the IC50 (pIC50) is 4.29 with B16-F10; below 4.00 in the experiment on SK-MEL-28; below 4.00 with PC-3; below 4.00 with MCF7; below 4.00 in the experiment with T98G; below 4.00 in the experiment on A549. Besides, in the experiment with LoVo, the negative logarithm of the IC50 (pIC50) was below 4.00.

Turning to `C=CCCCCOc1ncc(-c2cc(Cl)ccc2OC)n1C`, the pIC50 in the experiment with B16-F10 is 4.54; in the experiment on SK-MEL-28, 4.55; in the experiment on PC-3 it was 4.49; in the experiment on MCF7, 4.60; with T98G, 4.32; in the experiment on A549, 4.47. For the same compound, in the experiment with LoVo, the pIC50 is 4.55.

Consider `CCCCOc1ncc(-c2ccccc2OC)n1C`, for which the negative-log IC50 (pIC50) is 4.15 in the experiment with B16-F10; 4.09 in the experiment on SK-MEL-28; 4.15 in the experiment on PC-3; 4.26 in the experiment on MCF7; 4.02 with T98G; 4.06 with A549. The pIC50 in the experiment on LoVo was 4.41.

`C=CCCCCOc1ncc(I)n1C`: the pIC50 is 4.29 in the experiment with B16-F10; below 4.00 in the experiment with SK-MEL-28; below 4.00 in the experiment with PC-3; below 4.00 with MCF7; below 4.00 in the experiment with T98G; below 4.00 in the experiment on A549. Besides, the negative logarithm of the IC50 (pIC50) in the experiment on LoVo is 4.08.

As for `COc1ccccc1-c1cnc(OCC(F)(F)C(F)(F)C(F)(F)C(F)(F)C(F)(F)F)n1C`, the pIC50 in the experiment on B16-F10 was 4.42; in the experiment with SK-MEL-28 it was 4.18; in the experiment on PC-3, 4.14; with MCF7, 4.20; in the experiment on T98G, 4.11; in the experiment with A549, 4.08. In addition, the pIC50 in the experiment on LoVo was 4.29.

Take `C=CCCCCOc1ncc(-c2ccc(Cl)cc2OC)n1C`: the negative logarithm of the IC50 (pIC50) is 4.37 in the experiment on B16-F10; 4.30 in the experiment with SK-MEL-28; 4.44 in the experiment on PC-3; 4.43 in the experiment with MCF7; 4.17 with T98G; 4.33 in the experiment with A549. The negative logarithm of the IC50 (pIC50) in the experiment with LoVo was 4.46.

For the compound `COc1ccc(C)cc1-c1cnc(OCCCCc2ccccc2)n1C`, the negative-log IC50 (pIC50) was 4.47 with B16-F10; 4.38 in the experiment on SK-MEL-28; 4.37 in the experiment with PC-3; 4.55 with MCF7; 4.36 in the experiment on T98G; 4.40 in the experiment with A549. Further, in the experiment with LoVo, the pIC50 is 4.57.

On to `C=CCCCCOc1nc(-c2ccccc2OC)cn1C`, for which the negative-log IC50 (pIC50) with B16-F10 is 4.16; in the experiment with SK-MEL-28, below 4.00; with PC-3 it was 4.07; with MCF7, 4.11; in the experiment on T98G, below 4.00; in the experiment on A549, 4.04. Besides, the pIC50 in the experiment with LoVo is 4.09.

For the compound `C=CCCCCOc1ncc(-c2cc(F)c(F)cc2OC)n1C`, the negative-log IC50 (pIC50) in the experiment with B16-F10 is 4.37; in the experiment on SK-MEL-28 it was 4.40; in the experiment with PC-3, 4.40; with MCF7, 4.49; with T98G it was 4.28; with A549, 4.37. For the same compound, the negative-log IC50 (pIC50) in the experiment with LoVo is 4.44.

For the compound `C=CCCCCOc1ncc(-c2cccc(OC)c2OC)n1C`, the negative logarithm of the IC50 (pIC50) with B16-F10 is 4.57; in the experiment with SK-MEL-28 it was 4.57; in the experiment on PC-3, 4.44; in the experiment on MCF7 it was 4.55; in the experiment with T98G, 4.46; with A549 it was 4.37. Moreover, in the experiment with LoVo, the negative-log IC50 (pIC50) is 4.96.

For `CCCCCCOc1ncc(-c2ccccc2OC)n1C`, the pIC50 was 4.42 in the experiment on B16-F10; 4.37 in the experiment on SK-MEL-28; 4.48 with PC-3; 4.57 in the experiment on MCF7; 4.24 with T98G; 4.43 in the experiment with A549. Besides, the pIC50 in the experiment on LoVo was 4.57.

Consider `COc1ccccc1-c1cnc(OCCCc2ccccc2)n1C`, for which the pIC50 with B16-F10 is 5.15; in the experiment on SK-MEL-28, 5.40; in the experiment with PC-3, 4.57; in the experiment on MCF7, 5.52; in the experiment with T98G, 5.52; in the experiment with A549, 5.52. For the same compound, the pIC50 in the experiment with LoVo is 5.52.

As to `C=CCCCCOc1ncc(-c2cc(C(F)(F)F)ccc2OC)n1C`, the pIC50 with B16-F10 was 4.23; with SK-MEL-28, 4.25; in the experiment on PC-3, 4.24; in the experiment with MCF7, 4.21; in the experiment on T98G, 4.06; with A549 it was 4.21. Moreover, the negative-log IC50 (pIC50) in the experiment with LoVo is 4.29.
